From PubChem
RGS4 inh = human RGS4 inhibition; P49798; HEK293 M3R/RGS4 inducible, Fluo-4 calcium flux; stronger effect = higher value; triggered by carbachol at its EC20; B-score at 10 µM; hit rate 0.45% among 310,000; AID 463165;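 active means B-score, a plate-corrected calcium signal, over three deviations above library mean, with baseline fluorescence within five deviations of library mean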;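 further: RGS4 expression induced by doxycycline in cells with stable M3 receptor; B-score is computed from the integrated fluorescence ratio over baseline after carbachol; higher B-score means a larger calcium signal and so more RGS4 inhibition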
Target sequence (P49798 whole entry, looked up): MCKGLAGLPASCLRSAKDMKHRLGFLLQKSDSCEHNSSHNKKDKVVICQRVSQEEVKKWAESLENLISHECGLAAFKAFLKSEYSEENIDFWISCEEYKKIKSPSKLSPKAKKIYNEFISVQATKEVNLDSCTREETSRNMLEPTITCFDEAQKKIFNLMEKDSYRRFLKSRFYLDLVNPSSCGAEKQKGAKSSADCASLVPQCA
MrgX1 antagonist = blocks BAM8-22 activation of human MrgX1 receptor; MRGX1-HEK293 calcium flux, Fluo-4, BAM8-22 antagonism; stronger effect = lower value; B-score at 10 µM; hit rate 1.3% among 310,000; AID 588676;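 active means calcium-response B-score plate-corrected more than 3 library SD below zero, starting fluorescence within 5 deviations, no agonist response on first addition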;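 further: peak minus trough fluorescence over baseline after final BAM8-22 challenge near maximal dose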
Target sequence (Q96LB2 whole entry, looked up): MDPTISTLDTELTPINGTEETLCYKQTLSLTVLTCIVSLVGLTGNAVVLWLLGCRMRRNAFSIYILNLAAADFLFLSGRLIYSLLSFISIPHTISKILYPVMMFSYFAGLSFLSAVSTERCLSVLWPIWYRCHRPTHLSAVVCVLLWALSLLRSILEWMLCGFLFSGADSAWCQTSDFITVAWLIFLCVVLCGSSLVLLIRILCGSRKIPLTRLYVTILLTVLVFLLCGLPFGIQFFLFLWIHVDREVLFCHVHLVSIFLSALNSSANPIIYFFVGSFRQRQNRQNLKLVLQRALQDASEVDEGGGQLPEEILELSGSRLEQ
MrgX1 PAM = allosterically activates human MrgX1 receptor signaling | Q96LB2 | MrgX1-HEK293, Fluo-4 calcium flux, FDSS; stronger effect = higher value | B-score at 10 µM | hit rate 0.63% among 310,000 | AID 588675;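 active means plate-corrected calcium response at least 3 library SD above typical, normal starting fluorescence, not activating the receptor alone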;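 further: compound read alongside a low EC10 to EC30 dose of BAM8-22 agonist; peak minus trough fluorescence over baseline measured at the second addition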
RGS4 act = potentiators or activators of RGS4 | B-score at 10 µM | AID 463111 | hit rate 0.92% among 310,000 | HEK293 M3R/inducible RGS4, carbachol calcium flux Fluo4; stronger effect = lower value;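 active means B-score of the integrated calcium signal more than 4 SD below the library mean, with starting fluorescence not abnormally high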;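 further: negative B-score means reduced calcium response which marks RGS4 activation or potentiation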
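Assay system: HEK293 FlpIn-TREx cells, stable M3R, doxycycline-inducible RGS4 / Probe or stimulus: carbachol, ECmax concentration / Times: overnight RGS4 induction, 30 min dye load 37 °C, 20 min compound RT / Signal: kinetic calcium fluorescence imaging with Fluo4-AM dye, 2 µM / Measure: Agonist-evoked peak-minus-minimum fluorescence over baseline, integrated ratio, B score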
MrgX1 agonist = human MrgX1 receptor agonism, primary screen. Q96LB2. MrgX1-HEK293 cells, Fluo-4 calcium fluorescence, agonist mode; stronger effect = higher value. B-score at 10 µM. hit rate 0.44% among 310,000. AID 588627;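 active means calcium response B-score plate-corrected fluorescence ratio at least 3 library SD, with starting fluorescence B-score inside 5 SD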
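Assay system: stable human MrgX1 HEK293 cell line. Quantity: 15,000 cells per well. Schedule: cells plated overnight, dye loaded 0.5 h 37 °C, 0.5 h room temperature. Detection: Fluo-4 NW calcium-flux fluorescence, kinetic read. Read-out basis: peak-minus-minimum fluorescence over baseline, converted to B scores. Control set: positive and negative control wells on each plate.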
MrgX1 antag conf = reconfirmed antagonist of human MrgX1 receptor signaling; MrgX1-HEK293, BAM8-22 calcium flux, Fluo-4; stronger effect = lower value; AID 602420; shares compounds with MrgX1 antagonist; remaining BAM8-22 calcium response % of control (stronger effect = lower value), % at 10 µM; hit rate 19% among 2,300;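 active means remaining agonist calcium response no higher than 100% minus 3 SD of agonist-only control wells, with starting fluorescence near control levels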;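 further: agonist BAM8-22 given at a near maximal EC90 to ECmax level; peak minus minimum fluorescence divided by baseline after agonist addition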
HEK293 Ca flux = counter-screen for MrgX1 antagonists: effect in parental HEK293 cells; Fluo-4 calcium fluorescence, FDSS; shares compounds with MrgX1 antagonist; fluorescence ratio F(max-min)/F0 at 10 µM; hit rate 2% among 4,000;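 active means duplicate-averaged calcium fluorescence ratio at least three times the standard deviation of buffer wells, a nonspecific response in parental cells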
HEK293 Ca counter = MrgX1 allosteric activator counter-screen hit in parental HEK293 cells; shares compounds with MrgX1 antagonist; parental HEK293 calcium flux, Fluo-4 fluorescence ratio; stronger effect = higher value; fluorescence ratio F(max-min)/F0 at 10 µM; hit rate 0.4% among 4,000;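 active means calcium fluorescence ratio, averaged over duplicates, at least 3 SD of the buffer-well ratio, meaning a nonspecific response in receptor-free cells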;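 further: untransfected parental HEK293 lacking MrgX1 used as counterscreen for MrgX1 allosteric activators; fluorescence change taken during the second addition on a kinetic imager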
HEK293 Ca cntr2 = MrgX1 activator counter-screen hit in parental HEK293 cells | shares compounds with MrgX1 antagonist | Fluo-4 calcium fluorescence (FDSS); stronger effect = higher value | fluorescence ratio F(max-min)/F0 at 10 µM | hit rate 8.7% among 4,000 | AID 624115;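 active means calcium fluorescence ratio at least three times the spread of buffer wells, meaning a non-specific response in parental cells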
Hits are given with their value; . = inactive; / = no result given. Hits are enriched below; roughly 3.5% of the tested compounds scored in any of these assays.

SMILES	RGS4 inh	MrgX1 antagonist	MrgX1 PAM	RGS4 act	MrgX1 agonist	MrgX1 antag conf	HEK293 Ca flux	HEK293 Ca counter	HEK293 Ca cntr2
Cc1c(C(=O)OCCOc2ccc(Br)cc2)sc(=S)n1C	.	.	.	.	.	/	/	/	/
Cc1cccc(OCCC(=O)OCC(=O)Nc2c(C)nn(-c3ccccc3)c2C)c1	.	.	.	.	.	/	/	/	/
O=C1CCC(C(=O)N2CCSCC2)CN1Cc1cccc(C(F)(F)F)c1 (stereo unspecified)	.	.	.	.	.	/	/	/	/
Cc1ccc(Cc2cnc(N3C(=N)SC(c4ccccc4)C3=O)s2)cc1 (stereo unspecified)	.	-5.2	.	.	.	.	.	.	.
COc1ccc2c(c1)sc(=NC(=O)CS(=O)(=O)c1ccc(F)cc1)n2C	.	.	.	.	.	/	/	/	/
COc1ccc(C(=O)N/C(=C\c2cn(C)c3ccccc23)C(=O)N2CCOCC2)cc1	.	.	.	.	.	/	/	/	/
O=C(COC(=O)c1cccs1)c1ccc2ccccc2c1	.	-5.6	.	.	.	.	.	.	.
O=S(=O)(c1ccc(N2CCOCC2)cc1)N1CCOCC1	.	-4.9	.	.	.	.	.	.	.
CC1(C)CC(=O)c2sc(NC(=O)c3ccco3)nc2C1	.	.	.	.	.	/	/	/	/
CC(C)Oc1ccc(C(CCN)C2CCCCC2)cc1 (stereo unspecified)	.	-4.7	.	.	.	.	.	.	.
N#Cc1nc(COc2ccccc2)oc1N1CCCC1	.	.	.	.	.	/	/	/	/
CC1(C)CC(NCc2ccncc2)CC(C)(C)N1	.	-9.66	.	.	.	85.6%	.	.	.
O=C(c1ccc(CS(=O)c2cccc(Cl)c2)o1)N1CCCCCC1 (stereo unspecified)	.	.	.	.	.	/	/	/	/
CCOC(=O)c1cc2c(=O)n3ccccc3nc2n(Cc2ccco2)c1=NC(=O)c1cccnc1	.	-14.9	.	.	.	.	.	.	.
Cc1nc(Cl)c(C(=O)NC(C)(C)C)c(C)c1Cl	.	-9.4	.	.	.	.	.	.	.
CN(C)CCCNC(NC(=O)/C=C/c1ccccc1)C(Cl)(Cl)Cl (stereo unspecified)	.	.	.	.	.	/	/	/	/
O=C(COc1ccc(Br)cc1)Nc1ccc(C(=O)Nc2ccccc2C(=O)O)cc1	.	-7.1	.	.	.	.	.	.	.
O=C(NC1CCCN(Cc2ccc(Cl)cc2)C1)c1ccnc(Cl)c1 (stereo unspecified)	.	.	.	.	.	/	/	/	/
CS(=O)(=O)c1cccc(C(=O)Nc2ccc3c(c2)OCCCO3)c1	.	.	.	.	.	/	/	/	/
CCOc1ccc(OCCN2C(=O)NC3(CCCc4ccccc43)C2=O)cc1 (stereo unspecified)	.	-5.5	.	.	.	.	.	.	.
COCCn1c(C)cc(C(=O)CSc2ncn[nH]2)c1C	.	-5.1	.	.	.	.	.	.	.
Cc1cc(NC(=O)CSc2nc(=O)n3cc(Cl)ccc3n2)no1	.	-8.2	.	.	.	73%	.	.	.
Cc1ccc(CN2C3CCCC2CC(NC(=O)c2ccc(F)cc2)C3)cc1 (stereo unspecified)	.	.	.	.	.	/	/	/	/
Cc1[nH]c2ccc(C(=O)O)cc2c1C	.	-8.6	.	.	.	.	.	.	.
Cc1ccc(-c2nc(=S)c3c(n2CC2CCCO2)CC(C)(C)OC3)cc1 (stereo unspecified)	.	.	.	.	.	/	/	/	/
Cc1ccc(NC(=S)NCCSc2ccc(Cl)cc2)c(C)c1	.	-6.3	.	.	.	.	.	.	.
COC(=O)Cn1cc(C(=O)C(C)(C)C)c2ccccc21	.	.	.	.	.	/	/	/	/
